Test results from ChEMBL document CHEMBL1147839, “New highly hydrosoluble and not self-aggregated perylene derivatives with three and four polar side-chains as G-quadruplex telomere targeting agents and telomerase inhibitors” (Bioorg Med Chem Lett, 2007).

Species on record: Homo sapiens
Assay: Inhibition of human telomerase at 5 uM after 2 hrs by TRAP assay
Procedure, shortened: (§1)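 Modified TRAP with TSG4 substrate primer (0.4 μM) and 50 μM dNTPs in TRAP buffer (pH 8.3, 1.5 mM MgCl2, 68 mM KCl, 0.05% Tween 20, 1 mM EGTA). The mix was heated 90 C 10 min, then iced. Drug was preincubated 2 h at 30 C. SKN-Be neuroblastoma cell extract was added for 30 min at 30 C, then phenol/chloroform extraction. PCR (30 cycles) used 32P-TSG4, CXext primer and Taq. Runs done at least three independent times.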

inhibition | Compound
41% | CN(C)CCCNc1cc2c3c(ccc4c5c(NCCCN(C)C)cc6c7c(ccc(c1c34)c75)C(=O)N(CCCN(C)C)C6=O)C(=O)N(CCCN(C)C)C2=O
47% | CN(C)CCCNc1cc2c3c(cc(NCCCN(C)C)c4c5ccc6c7c(ccc(c1c34)c75)C(=O)N(CCCN(C)C)C6=O)C(=O)N(CCCN(C)C)C2=O
39% | CN(C)CCCNc1cc2c3c(ccc4c5ccc6c7c(ccc(c1c34)c75)C(=O)N(CCCN(C)C)C6=O)C(=O)N(CCCN(C)C)C2=O
49% | CN(C)CCCNc1cc2c3c(ccc4c5c(Br)cc6c7c(ccc(c1c34)c75)C(=O)N(CCCN(C)C)C6=O)C(=O)N(CCCN(C)C)C2=O

Species on record: Homo sapiens
Assay: Inhibition of human telomerase at 10 uM after 2 hrs by TRAP assay
Procedure, shortened: as §1

inhibition | Compound
54% | CN(C)CCCNc1cc2c3c(ccc4c5c(NCCCN(C)C)cc6c7c(ccc(c1c34)c75)C(=O)N(CCCN(C)C)C6=O)C(=O)N(CCCN(C)C)C2=O
56% | CN(C)CCCNc1cc2c3c(cc(NCCCN(C)C)c4c5ccc6c7c(ccc(c1c34)c75)C(=O)N(CCCN(C)C)C6=O)C(=O)N(CCCN(C)C)C2=O
57% | CN(C)CCCNc1cc2c3c(ccc4c5ccc6c7c(ccc(c1c34)c75)C(=O)N(CCCN(C)C)C6=O)C(=O)N(CCCN(C)C)C2=O
55% | CN(C)CCCNc1cc2c3c(ccc4c5c(Br)cc6c7c(ccc(c1c34)c75)C(=O)N(CCCN(C)C)C6=O)C(=O)N(CCCN(C)C)C2=O

Species on record: Homo sapiens
Assay: Inhibition of human telomerase at 20 uM after 2 hrs by TRAP assay
Procedure, shortened: as §1

inhibition | Compound
54% | CN(C)CCCNc1cc2c3c(ccc4c5c(NCCCN(C)C)cc6c7c(ccc(c1c34)c75)C(=O)N(CCCN(C)C)C6=O)C(=O)N(CCCN(C)C)C2=O
59% | CN(C)CCCNc1cc2c3c(cc(NCCCN(C)C)c4c5ccc6c7c(ccc(c1c34)c75)C(=O)N(CCCN(C)C)C6=O)C(=O)N(CCCN(C)C)C2=O
59% | CN(C)CCCNc1cc2c3c(ccc4c5ccc6c7c(ccc(c1c34)c75)C(=O)N(CCCN(C)C)C6=O)C(=O)N(CCCN(C)C)C2=O
59% | CN(C)CCCNc1cc2c3c(ccc4c5c(Br)cc6c7c(ccc(c1c34)c75)C(=O)N(CCCN(C)C)C6=O)C(=O)N(CCCN(C)C)C2=O

Species on record: Homo sapiens
Assay: Inhibition of human telomerase at 2 uM after 2 hrs by TRAP assay
Procedure, shortened: as §1

inhibition | Compound
8% | CN(C)CCCNc1cc2c3c(ccc4c5c(NCCCN(C)C)cc6c7c(ccc(c1c34)c75)C(=O)N(CCCN(C)C)C6=O)C(=O)N(CCCN(C)C)C2=O
12% | CN(C)CCCNc1cc2c3c(cc(NCCCN(C)C)c4c5ccc6c7c(ccc(c1c34)c75)C(=O)N(CCCN(C)C)C6=O)C(=O)N(CCCN(C)C)C2=O
24% | CN(C)CCCNc1cc2c3c(ccc4c5ccc6c7c(ccc(c1c34)c75)C(=O)N(CCCN(C)C)C6=O)C(=O)N(CCCN(C)C)C2=O
18% | CN(C)CCCNc1cc2c3c(ccc4c5c(Br)cc6c7c(ccc(c1c34)c75)C(=O)N(CCCN(C)C)C6=O)C(=O)N(CCCN(C)C)C2=O
